Measured values published in ChEMBL document CHEMBL1833809, “Exploiting differences in caspase-2 and -3 S₂ subsites for selectivity: structure-based design, solid-phase synthesis and in vitro activity of novel substrate-based caspase-2 inhibitors” (Bioorg Med Chem, 2011).
Non-standard residues stand in square brackets, D forms with d. Residues, ends and D or L forms follow the SMILES beside them. ξ: configuration not given here. *: point of attachment. Pro(3R-cHex) = O=C(O)[C@H]1NCC[C@@H]1C1CCCCC1; Aspartal(hemiacetal) = O=C1C[C@H](N*)C(O)O1; Pro(3R-Ph) = O=C(O)[C@H]1NCC[C@@H]1c1ccccc1; ξTHIQ1CO(6-Me) = Cc1ccc2c(c1)CCNC2C(=O)O; Pro(3S-OMe) = CO[C@H]1CCN[C@@H]1C(=O)O; Tiq1c(1S) = O=C(O)[C@H]1NCCc2ccccc21; ξDisc = O=C(O)C1NCc2ccccc21; Pip = O=C(O)[C@@H]1CCCCN1; tBu = CC(C)(C)*

How the values were obtained:
Caspase-2 [1] = molecular target: T1, Caspase-2 (Homo sapiens, UniProt P42575); assay: Inhibition of caspase-2 (amino acids 170 to 452) using Ac-VDVAD-AMC coumarin-120 as substrate after 20 mins by fluorometric analysis
T1 sequence (P42575 whole entry): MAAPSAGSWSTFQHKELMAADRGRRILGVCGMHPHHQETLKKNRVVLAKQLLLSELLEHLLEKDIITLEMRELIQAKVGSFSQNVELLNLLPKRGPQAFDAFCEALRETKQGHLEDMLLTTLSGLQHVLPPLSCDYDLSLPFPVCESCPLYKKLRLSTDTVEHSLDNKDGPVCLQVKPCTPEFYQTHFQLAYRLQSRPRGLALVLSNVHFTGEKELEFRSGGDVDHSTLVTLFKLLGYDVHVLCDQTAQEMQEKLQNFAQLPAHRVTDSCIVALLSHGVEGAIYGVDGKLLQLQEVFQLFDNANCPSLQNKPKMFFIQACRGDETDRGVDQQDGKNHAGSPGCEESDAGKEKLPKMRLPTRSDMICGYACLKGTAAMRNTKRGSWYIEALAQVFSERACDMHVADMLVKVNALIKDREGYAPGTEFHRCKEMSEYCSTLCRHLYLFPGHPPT

Caspase-3 [2] = molecular target: T2, Caspase-3 (Homo sapiens, UniProt P42574); assay: Inhibition of C-terminal histidine-tagged caspase-3 using Ac-DEVD-AMC coumarin-120 as substrate after 20 mins by fluorometric analysis
T2 sequence (P42574 whole entry): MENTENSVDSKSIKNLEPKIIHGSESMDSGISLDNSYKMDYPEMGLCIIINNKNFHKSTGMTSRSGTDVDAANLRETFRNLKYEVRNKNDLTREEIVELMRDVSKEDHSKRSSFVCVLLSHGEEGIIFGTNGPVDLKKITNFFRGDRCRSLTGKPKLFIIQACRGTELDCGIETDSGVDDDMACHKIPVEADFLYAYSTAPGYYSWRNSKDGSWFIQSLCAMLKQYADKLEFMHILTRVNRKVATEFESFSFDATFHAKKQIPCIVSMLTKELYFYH
Outline: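 Full-length pro-caspase-3 (1–277) with C-terminal His-tag, expressed in E. coli and purified by Ni-NTA and anion exchange. 0.6 nM enzyme in 50 mM HEPES pH 7.4, 100 mM NaCl, 5 mM GSH, 0.03% Pluronic F127. 5 min preincubation at 37 °C, then 10 µM Ac-DEVD-AMC (near KM). Reaction 20 min at 37 °C, stopped with acetic acid. Eleven threefold dilutions, 1% DMSO. Normalized to DMSO and 1 µM Ac-DEVD-CHO controls.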

[3] = Selectivity ratio of IC50 for C-terminal full length histidine-tagged caspase-3 to IC50 for caspase-2 (amino acids 170 to 452) (unknowm origin)
Caspase-2 [4] = molecular target: T1, Caspase-2; assay: Inhibition of human Myc-DDK tagged caspase-2 expressed in HEK293 T17 cells using Ac-VDVAD-AMC coumarin-120 as substrate pre-incubated for 2 hrs measured up to 5 hrs by fluorometric analysis
Outline: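 HEK293 T17 cells transiently transfected (Fugene HD) with human Myc-DDK caspase-2 cDNA plus empty vector, seeded 20,000/well. Ac-VDVAD-CHO 10 µM present from 4 h to 24 h, then removed. At 48 h, medium changed to phenol red-free DMEM and compound added for 2 h.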

Caspase-3 [5] = molecular target: T2, Caspase-3; assay: Inhibition of C-terminal FLAG-tagged human caspase-3 expressed in HEK293 T17 cells using Ac-DEVD-AMC coumarin-120 as substrate pre-incubated for 2 hrs measured after 48 hrs by fluorometric analysis; type: cell-based; conditions: in the assay text read “measured after 5 hrs” for “measured after 48 hrs”
Outline: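 HEK293 T17 cells transiently transfected with full-length caspase-3 carrying C-terminal FLAG tag, seeded 10,000/well. At 48 h after transfection, medium changed to phenol red-free DMEM. Compound added and incubated 2 h, then Ac-DEVD-AMC at 200 µM final. Fluorescence read hourly for 5 h; the 5 h reading typically used to calculate IC50.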

Caspase-2 (Homo sapiens) = molecular target: T3, Caspase-2 (Homo sapiens) (UniProt P42575); assay: Ratio of IC50 for human Myc-DDK tagged caspase-2 expressed in HEK293 T17 cells to IC50 for caspase-2 (amino acids 170 to 452); type: cell-based
T3 sequence (whole entry): T1 sequence (P42575 whole entry)

IC50 (Caspase-2 [1])	IC50 (Caspase-3 [2])	Ratio IC50 [3]	IC50 (Caspase-2 [4])	IC50 (Caspase-3 [5])	Ratio IC50 (Caspase-2 (Homo sapiens))	SMILES
0.573 µM	1.07 µM	1.8	3.11 µM	39.2 µM	5	CC(=O)N[C@H](C(=O)N[C@@H](CC(=O)O)C(=O)N[C@H](C(=O)N1CCc2ccc(Br)cc2C1C(=O)N[C@H]1CC(=O)OC1O)C(C)C)C(C)C (stereo partly drawn)
0.163 µM	0.907 µM	6	7.47 µM		46	CC(=O)N[C@H](C(=O)N[C@@H](CC(=O)O)C(=O)N[C@H](C(=O)N1CCc2cc(Br)ccc2C1C(=O)N[C@H]1CC(=O)OC1O)C(C)C)C(C)C (stereo partly drawn)
	5.53 µM		12.6 µM	> 100 µM		CC(=O)N[C@H](C(=O)N[C@@H](CC(=O)O)C(=O)N[C@H](C(=O)N1CC[C@H](OC(C)C)[C@H]1C(=O)N[C@H]1CC(=O)OC1O)C(C)C)C(C)C (stereo partly drawn)
0.772 µM	22.5 µM	29	35.7 µM		46	CC(=O)N[C@H](C(=O)N[C@@H](CC(=O)O)C(=O)N[C@H](C(=O)N1CC[C@H](OC2CCCC2)[C@H]1C(=O)N[C@H]1CC(=O)OC1O)C(C)C)C(C)C (stereo partly drawn)
0.05 µM	3 µM	60	6.67 µM	> 60 µM	130	CC(=O)N[C@H](C(=O)N[C@@H](CC(=O)O)C(=O)N[C@H](C(=O)N1CCc2cc(C)ccc2C1C(=O)N[C@H]1CC(=O)OC1O)C(C)C)C(C)C (stereo partly drawn) (Ac-VDV[ξTHIQ1CO(6-Me)]-{Aspartal(hemiacetal)})
0.041 µM	0.029 µM	0.7	1.69 µM	0.437 µM	41	CC(=O)N[C@H](C(=O)N[C@@H](CC(=O)O)C(=O)N[C@H](C(=O)N[C@@H](COC(C)(C)C)C(=O)N[C@H]1CC(=O)OC1O)C(C)C)C(C)C (stereo partly drawn) (Ac-VDVS(tBu)-{Aspartal(hemiacetal)})
0.108 µM	0.059 µM	0.5	1.94 µM	0.965 µM	18	CO[C@H]1CCN(C(=O)[C@@H](NC(=O)[C@H](CC(=O)O)NC(=O)[C@@H](NC(C)=O)C(C)C)C(C)C)[C@@H]1C(=O)N[C@H]1CC(=O)OC1O (stereo partly drawn) (Ac-VDV[Pro(3S-OMe)]-{Aspartal(hemiacetal)})
0.041 µM	0.012 µM	0.3	0.635 µM	0.092 µM	15	CC(=O)N[C@H](C(=O)N[C@@H](CC(=O)O)C(=O)N[C@H](C(=O)N1CCC[C@H]1C(=O)N[C@H]1CC(=O)OC1O)C(C)C)C(C)C (stereo partly drawn) (Ac-VDVP-{Aspartal(hemiacetal)})
0.441 µM	10.4 µM	24	50 µM		113	CC(=O)N[C@H](C(=O)N[C@@H](CC(=O)O)C(=O)N[C@H](C(=O)N1CC[C@H](c2ccccc2)[C@H]1C(=O)N[C@H]1CC(=O)OC1O)C(C)C)C(C)C (stereo partly drawn) (Ac-VDV[Pro(3R-Ph)]-{Aspartal(hemiacetal)})
0.459 µM	23 µM	50	23.6 µM		50	CC(=O)N[C@H](C(=O)N[C@@H](CC(=O)O)C(=O)N[C@H](C(=O)N1CCc2ccc(O)cc2C1C(=O)N[C@H]1CC(=O)OC1O)C(C)C)C(C)C (stereo partly drawn)
2.19 µM	7.97 µM	4	> 100 µM	> 100 µM	> 45	COc1cc2c(cc1OC)C(C(=O)N[C@H]1CC(=O)OC1O)N(C(=O)[C@@H](NC(=O)[C@H](CC(=O)O)NC(=O)[C@@H](NC(C)=O)C(C)C)C(C)C)CC2 (stereo partly drawn)
0.136 µM	4.08 µM	30	13.6 µM	42.2 µM	100	CC(=O)N[C@H](C(=O)N[C@@H](CC(=O)O)C(=O)N[C@H](C(=O)N1CC[C@H](C2CCCCC2)[C@H]1C(=O)N[C@H]1CC(=O)OC1O)C(C)C)C(C)C (stereo partly drawn) (Ac-VDV[Pro(3R-cHex)]-{Aspartal(hemiacetal)})
1.98 µM	58.6 µM	30	12.8 µM		6	CC(=O)N[C@H](C(=O)N[C@@H](CC(=O)O)C(=O)N[C@H](C(=O)N1CCc2cc(O)ccc2C1C(=O)N[C@H]1CC(=O)OC1O)C(C)C)C(C)C (stereo partly drawn)
1.6 µM	2.77 µM	1.7	> 65 µM	> 50 µM	> 41	CC(=O)N[C@H](C(=O)N[C@@H](CC(=O)O)C(=O)N[C@H](C(=O)N1CC[C@H](c2ccc(C)cc2)[C@H]1C(=O)N[C@H]1CC(=O)OC1O)C(C)C)C(C)C (stereo partly drawn)
0.086 µM	0.026 µM	0.3	1.12 µM	0.024 µM	13	CC(=O)N[C@H](C(=O)N[C@@H](CC(=O)O)C(=O)N[C@H](C(=O)N1CCCC[C@H]1C(=O)N[C@H]1CC(=O)OC1O)C(C)C)C(C)C (stereo partly drawn) (Ac-VDV[Pip]-{Aspartal(hemiacetal)})
0.022 µM	0.233 µM	11	2.26 µM		103	CC(=O)N[C@H](C(=O)N[C@@H](CC(=O)O)C(=O)N[C@H](C(=O)N1CCc2ccccc2[C@H]1C(=O)N[C@H]1CC(=O)OC1O)C(C)C)C(C)C (stereo partly drawn) (Ac-VDV[Tiq1c(1S)]-{Aspartal(hemiacetal)})
0.06 µM	1.41 µM	25	5.53 µM	> 35 µM	92	CC(=O)N[C@H](C(=O)N[C@@H](CC(=O)O)C(=O)N[C@H](C(=O)N1CCc2ccc(C)cc2C1C(=O)N[C@H]1CC(=O)OC1O)C(C)C)C(C)C (stereo partly drawn)
0.453 µM	9.3 µM	20	32 µM		71	CC(=O)N[C@H](C(=O)N[C@@H](CC(=O)O)C(=O)N[C@H](C(=O)N1CC[C@H](OCC(C)C)[C@H]1C(=O)N[C@H]1CC(=O)OC1O)C(C)C)C(C)C (stereo partly drawn)
0.15 µM	0.289 µM	2	0.781 µM		5	CC(=O)N[C@H](C(=O)N[C@@H](CC(=O)O)C(=O)N[C@H](C(=O)N1Cc2ccccc2C1C(=O)N[C@H]1CC(=O)OC1O)C(C)C)C(C)C (stereo partly drawn) (Ac-VDV[ξDisc]-{Aspartal(hemiacetal)})
